Fewer inactive variants are shown than the library holds.
B1: tRNA (parent)
chain: GUUCCGUUGGCGUAAUGGUAACGCGUCUCCCUCCUAAGGAGAAGACUGCGGGUUCGAGUCCCGUACGGAACG

Variants of: B1
Assay: yeast fitness relative to wild type (ratio to wild type); higher = fitter; tRNA-Arg(CCU), competitive growth, 37 C, YPD
How it was run: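 The tRNA-Arg(CCU) gene variants were made by chemical synthesis with a 3% per-site mutation rate at 69 sites and inserted at the native genomic locus of Saccharomyces cerevisiae. After pooling, the strains were competed in YPD at 37°C for 24 hours in six parallel replicates. Gene amplicons from the start population and each end population were read by 100-nucleotide paired-end sequencing, and Darwinian fitness relative to wild type was taken from genotype frequency changes. Genotypes needed ≥ 100 starting reads, and estimates < 0.5 were set to 0.5.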

**Q.** Which yeast fitness does the source give for GUUCCGUUGGCGUAUUGGUGACGCGUCUCCCUCCUAAGGAGAAGAGUGCGGGUUCGAGUCACGUACGGAACG here?
**A.** ≤ 0.5

**Q.** With GUUCCGUUGGCGUAUUGGUGACGCGUCUCCCUCCUAAGGAGAAGACUGCGGGUUUGAGUCCCCUACGGAACG as the variant, how does the yeast fitness read?
**A.** ≤ 0.5

**Q.** For GUUCCGUUGGCGUAUUGGUGACGCGUCGCCCUUCUAAGGAGAAGACUGCGGGUUCGAGUCCCGUACGGAACG, which yeast fitness is on record?
**A.** ≤ 0.5

**Q.** For GUUCCGUUGGCGUAUUGGUGACGCGUCUCCCUCCCAAGGAGAAGACUUCGGGUUGGAGUCCCGUACGGAACG, which yeast fitness is on record?
**A.** ≤ 0.5

**Q.** With GUUCCGUUGGCGUAUUGGUUACGCGUCUCCCUCCUAAGGAGAAGCCUGCGGGUUCGGGUCCCGUACGGAACG as the variant, how does the yeast fitness read?
**A.** ≤ 0.5

**Q.** Which yeast fitness does the source give for GUUCCGUUGGCGUAUUGGUACCGCGUCUCCCUCCUAAGGAGAAGACUGCGGGUUCGAGUCCCGUACGGAACG here?
**A.** 0.611

**Q.** Which yeast fitness does the source give for GUUCCGUUGGCGUAUUGGUACCGGGUCUUCCUCCUAAGGAGCAGACUGCGGGUUCGAGUCCCGUACGGAACG here?
**A.** ≤ 0.5

**Q.** For GUUCCGUUGGCGUAUUGGUACCGGGUCUUCCUCCUAAGGAGCAGACUGCGGGUUAGAGUCCCGUACGGAACG, which yeast fitness is on record?
**A.** ≤ 0.5

**Q.** With GUUCCGUUGGCGUAUUGGUACCGGGUCUUCCUCCUAAGGAGCAGACUGCGGGUUCUAGACCCGUACGGAACG as the variant, how does the yeast fitness read?
**A.** ≤ 0.5

**Q.** For GUUCCGUUGGCGUAUUGGUACCGGGUCUUCCUCCUAAGGAGCAGACUGCGGGUUCGAGGCCCGUACCGAACG, which yeast fitness is on record?
**A.** ≤ 0.5

**Q.** Which yeast fitness does the source give for GUUCCGUUGGCGUAUUGGUACCGGGUCUUCCUCCUAAGGAGCAGACUGCGGGUUCGAGGCCCGUACUGAACG here?
**A.** ≤ 0.5

**Q.** Which yeast fitness does the source give for GUUCCGUUGGCGUAUUGGUACCGGGUCUCCCUCCUAAGGAGAAGACUGCGGGUUCGAGUCCGGUACGGAACG here?
**A.** ≤ 0.5

**Q.** For GUUCCGUUGGCGUAUUGGUACCCCGUCUCCCUCCUAAGGAGAAGACUGCGGGUUAGAGUCCCGUACGGAACG, which yeast fitness is on record?
**A.** ≤ 0.5

**Q.** With GUUCCGUUGGCGUAUUGGUACCCCGUCUCCCUCCUAAGGAGAAGACUGCGGGUUAGAGUCCCGACCGGAACG as the variant, how does the yeast fitness read?
**A.** ≤ 0.5

**Q.** For GUUCCGUUGGCGUAUUGGUACCCCGUCUCCCUCCUAAGGAGAAGACUGCGGGUUAGAGUCCCGACCAGAACG, which yeast fitness is on record?
**A.** ≤ 0.5

**Q.** For GUUCCGUUGGCGUAUUGGUAGCGCGUCUUCCUCCUAAGGAGAACACUGCGGGUUACAGUCCCGUACGGAACG, which yeast fitness is on record?
**A.** ≤ 0.5

**Q.** With GUUCCGUUGGCGUAUUGGUAACGCGUCUCCCUCCUCAGGAGAAGACUGCGGGUUCGAGUCCCGUACGGAACG as the variant, how does the yeast fitness read?
**A.** ≤ 0.5

**Q.** Which yeast fitness does the source give for GUUCCGUUGGCGUAUUGGUAACGCGUCUCCCUCCUGAGGAGAAGACUGCGGGUUGGAGUCCCGUACGGAACG here?
**A.** 0.565

**Q.** With GUUCCGUUGGCGUAUUGGUAACGCGUCUCCCUCCUUAGGAGAAGACUGCGGGUUCGAGUCCCGUACGGAACG as the variant, how does the yeast fitness read?
**A.** ≤ 0.5

**Q.** For GUUCCGUUGGCGUAUUGGUAACGCGUCUCCCUCCUUAGGAAAAGACUGCGGGUUCGAGUCCCGUACGGAACG, which yeast fitness is on record?
**A.** ≤ 0.5

**Q.** Which yeast fitness does the source give for GUUCCGUUGGCGUAUUGGUAACGCGUCUCCCUCCUACGGAGAAGACUGCGGGUUCGAGUCCCGUACGGAACG here?
**A.** 0.678

**Q.** Which yeast fitness does the source give for GUUCCGUUGGCGUAUUGGUAACGCGUCUCCCUCCUAGGGAGAAGACUGCGGGUUCGAGUCCCGUACGGAACG here?
**A.** 0.66

**Q.** For GUUCCGUUGGCGUAUUGGUAACGCGUCUCCCUCCUAGGGAGCAGACUGGGGGUUCGAGUCUCGUACGGAACG, which yeast fitness is on record?
**A.** ≤ 0.5

**Q.** For GUUCCGUUGGCGUAUUGGUAACGCGUCUCCCUCCUAGGGAGAAGACUGCGGGUUCGAGUCCCGUAGGGAACG, which yeast fitness is on record?
**A.** ≤ 0.5

**Q.** For GUUCCGUUGGCGUAUUGGUAACGCGUCUCCCUCCUAUGGAGAAGACUGCGGGUUCGAGUCCCGUACCGAACG, which yeast fitness is on record?
**A.** ≤ 0.5

**Q.** Which yeast fitness does the source give for GUUCCGUUGGCGUAUUGGUAACGCGUCUCCCUCCUAAGGCGAAGACUGCGGGUUCGAGUCCCGUACGGAACG here?
**A.** 0.723

**Q.** For GUUCCGUUGGCGUAUUGGUAACGCGUCUCCCUCCUAAGGGGAAGACUGCGGGUUCGAGUCCCGUACGGAACG, which yeast fitness is on record?
**A.** 0.598

**Q.** With GUUCCGUUGGCGUAUUGGUAACGCGUCUCCCUCCUAAGGGGGAGACUGCGGGUUCGUGUCCGGUAUGGAACG as the variant, how does the yeast fitness read?
**A.** ≤ 0.5

**Q.** With GUUCCGUUGGCGUAUUGGUAACGCGUCUCCCUCCUAAGGUGAAGACUGCGGGUUCGAGUCCCAUACGGAACG as the variant, how does the yeast fitness read?
**A.** ≤ 0.5

**Q.** For GUUCCGUUGGCGUAUUGGUAACGCGUCUCCCUCCUAAGGUGAAGACUGCGGGUUCGAGUCCCGUACGCAACG, which yeast fitness is on record?
**A.** 0.627

**Q.** Which yeast fitness does the source give for GUUCCGUUGGCGUAUUGGUAACGCGUCUCCCUCCUAAGGAGCCGACUGCGGGUUCGAGUCCCGUACGGAACG here?
**A.** 0.561

**Q.** For GUUCCGUUGGCGUAUUGGUAACGCGUCUCCCUCCUAAGGAGGAGAGUGCGGGUUCGAGUCACGUACGGAACG, which yeast fitness is on record?
**A.** ≤ 0.5

**Q.** With GUUCCGUUGGCGUAUUGGUAACGCGUCUCCCUCCUAAGGAGUAGAGUGCGGGUUCGAGUCGCGUACGGAACG as the variant, how does the yeast fitness read?
**A.** 0.652

**Q.** Which yeast fitness does the source give for GUUCCGUUGGCGUAUUGGUAACGCGUCUCCCUCCUAAGGAGACGACUGCGGGUUCGAGUCCCGUACGGAACG here?
**A.** 0.825

**Q.** Which yeast fitness does the source give for GUUCCGUUGGCGUAUUGGUAACGCGUCUCCCUCCUAAGGAGACGACUGCGGGUUCGAGUCCCGUACUGAACG here?
**A.** ≤ 0.5

**Q.** With GUUCCGUUGGCGUAUUGGUAACGCGUCUCCCUCCUAAGGAGAGGACUGCGGGUUCCAGUUCCGUACGGAACG as the variant, how does the yeast fitness read?
**A.** ≤ 0.5

**Q.** Which yeast fitness does the source give for GUUCCGUUGGCGUAUUGGUAACGCGUCUCCCUCCUAAGGAGAGGACUGCGGGUUCGAGCCCCGUACGGAACG here?
**A.** 0.53

Source: the RNAGym collection of RNA variant scans (doi:10.1126/science.aae0568)
